# Experimental data as given in article PMC2695835 (Bioorganic & medicinal chemistry, 2009).
# Values joined by “and” are separate entries in the source; they are usually repeats but may differ in a detail not shown here. Equal entries are not always repeated.
# Biological target: T1, GVIA iPLA2 (Homo sapiens, UniProt O60733)
# T1 sequence (O60733 1-806): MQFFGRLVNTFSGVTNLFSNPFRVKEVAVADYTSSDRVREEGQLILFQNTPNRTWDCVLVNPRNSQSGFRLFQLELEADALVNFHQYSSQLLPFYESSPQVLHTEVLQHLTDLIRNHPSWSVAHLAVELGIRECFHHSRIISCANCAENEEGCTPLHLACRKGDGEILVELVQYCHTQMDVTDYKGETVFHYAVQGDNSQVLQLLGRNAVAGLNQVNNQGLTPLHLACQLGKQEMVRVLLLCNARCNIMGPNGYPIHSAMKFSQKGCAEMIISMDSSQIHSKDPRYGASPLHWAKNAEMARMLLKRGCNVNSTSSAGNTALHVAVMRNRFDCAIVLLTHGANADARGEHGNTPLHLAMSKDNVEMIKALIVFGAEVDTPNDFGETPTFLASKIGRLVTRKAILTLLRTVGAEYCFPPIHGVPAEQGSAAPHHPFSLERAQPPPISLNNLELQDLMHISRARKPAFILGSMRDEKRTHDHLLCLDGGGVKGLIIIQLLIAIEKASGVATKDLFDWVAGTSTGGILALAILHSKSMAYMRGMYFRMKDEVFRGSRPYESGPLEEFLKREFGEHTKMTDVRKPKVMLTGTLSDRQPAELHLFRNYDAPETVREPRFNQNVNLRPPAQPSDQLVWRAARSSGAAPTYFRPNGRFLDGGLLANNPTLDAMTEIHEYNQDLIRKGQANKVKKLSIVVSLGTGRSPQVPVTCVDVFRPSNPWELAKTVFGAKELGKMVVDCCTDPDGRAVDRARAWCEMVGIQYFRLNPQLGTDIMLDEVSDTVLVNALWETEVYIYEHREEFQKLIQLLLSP
# Assay: In vitro GVIA iPLA2 inhibition, mixed micellar modified Dole assay
# Format: biochemical
# Conditions: mole fraction of inhibitor in total substrate interface required to inhibit the enzyme by 50%; mixed micelles
# In short: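 Human GVIA iPLA2 on Triton X-100 mixed micelles, either 400 μM Triton X-100/99 μM DPPC/1.5 μM 14C-DPPC in 200 mM HEPES pH 7.0, 1 mM ATP, 2 mM DTT, 0.1 mg/ml BSA, or 400 μM Triton/98.3 μM PAPC/1.7 μM 14C-PAPC in 100 mM HEPES pH 7.5, 2 mM ATP, 4 mM DTT. XI(50) obtained when screening inhibition exceeded 90%: 7 points (typically 0.005–0.091 mole fraction), linear or one-site hyperbola (BMAX = 100) fit.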
row,Compound,GVIA iPLA2 XI(50)
1,"CCCCCCCCCCCCCCC(=O)C(=O)N[C@@H](CCCC)COCC(=O)OCC [Compound 13, (S)-Ethyl 2-(2-(2-oxohexadecanamido)hexyloxy)acetate]",0.017 mole fraction and 0.017 ± 0.002 mole fraction
2,"CCCCCCCCCCCCCCC(=O)C(=O)N[C@H](C(=O)NCC(=O)OC(C)(C)C)C(C)C [Compound 8b, (S)-tert-Butyl 2-(3-methyl-2-(2-oxohexadecanamido)butanamido)acetate]",0.044 ± 0.025 mole fraction
3,"CCCCCCCCCCCCCCC(=O)C(=O)N[C@@H](CCCC)C(=O)NCC(=O)OCC [Compound 4c, (S)-Ethyl 2-(2-(2-oxohexadecanamido)hexanamido)acetate]",0.020 mole fraction and 0.020 ± 0.002 mole fraction
4,"CCCCCCCCCCCCCCC(=O)C(=O)N[C@@H](CCCC)C(=O)NCC(=O)OC(C)(C)C [Compound 8a, (S)-tert-Butyl 2-(2-(2-oxohexadecanamido)hexanamido)acetate]",0.011 mole fraction and 0.011 ± 0.001 mole fraction
5,"CCCCCCCCCCCCCCC(=O)C(=O)N[C@@H](CCCC)C(=O)NCC(=O)OC [Compound 4a, (S)-Methyl 2-(2-(2-oxohexadecanamido)hexanamido)acetate]",0.045 ± 0.018 mole fraction
